hERG rescue: hERG rescue from dofetilide block, primary screen, cell-based, CHO-hERG, FluxOR thallium flux, dofetilide IC70; Voltage-gated inwardly rectifying potassium channel KCNH2 (Homo sapiens), Q12809; dofetilide IC70 present; activation (rescue from dofetilide block), less the hit threshold, % at 10 µM; 310,000 compounds, 0.51% hits;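 active = activation above the mean of controls blocked by dofetilide plus 5 SD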;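 also: thallium influx through hERG after potassium depolarization seen as dye fluorescence rise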
KCNK9 inh: KCNK9 potassium channel inhibitors, primary screen, HEK293 cells, thallium flux; Potassium channel subfamily K member 9 (Homo sapiens), Q9NPC2; FluxOR thallium flux fluorescence; hits give low values; B-score at 10 µM; 310,000 compounds, 1.2% hits;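 active = ratio B-score over 3 SD below the library mean, with starting fluorescence within 5 SD of its mean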;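 also: negative B-score means less thallium flux so channel inhibition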
Target sequence (Q9NPC2 whole entry, looked up): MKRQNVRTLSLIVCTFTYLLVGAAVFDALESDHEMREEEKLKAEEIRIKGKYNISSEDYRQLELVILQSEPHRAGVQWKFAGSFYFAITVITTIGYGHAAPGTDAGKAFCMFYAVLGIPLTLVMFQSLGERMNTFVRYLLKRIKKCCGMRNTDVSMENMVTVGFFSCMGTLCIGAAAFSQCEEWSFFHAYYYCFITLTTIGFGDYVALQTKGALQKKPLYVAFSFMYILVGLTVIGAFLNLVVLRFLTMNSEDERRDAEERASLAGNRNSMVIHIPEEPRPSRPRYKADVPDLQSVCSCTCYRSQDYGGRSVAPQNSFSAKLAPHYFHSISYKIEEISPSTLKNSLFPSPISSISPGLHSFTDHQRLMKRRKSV
KCNQ1 block: inhibitors of human KCNQ1 channel, primary screen, cell-based, thallium flux, high-throughput; Potassium voltage-gated channel subfamily KQT member 1 (Homo sapiens), P51787; CHO-K1 KCNQ1, FluxOR thallium flux fluorescence; hits give high values; B-score at 10 µM; 310,000 compounds, 1.3% hits;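 active = compounds whose thallium flux B-score, printed positive for inhibition, exceeds three library SD while starting fluorescence stays within three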;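 also: channel opened by potassium depolarization with thallium stimulus after 20 min compound exposure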
KCNK3 block: human KCNK3 channel inhibitors, primary screen, CHO cells, FluxOR thallium flux, B-score | FluxOR fluorescence; hits give low values | 340,000 compounds, 0.84% hits | B-score at 10 µM;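 active = B-score under library mean minus 4 SD, starting fluorescence ratio at most library mean plus 5 SD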;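 also: more negative B-score means stronger inhibition of thallium flux through KCNK3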
KCNQ1 pot: potentiators or activators of KCNQ1 channel, primary screen, cell-based, thallium flux, high-throughput. 310,000 compounds, 0.35% hits. Potassium voltage-gated channel subfamily KQT member 1 (Homo sapiens), P51787. B-score at 10 µM. CHO-K1 KCNQ1, thallium flux FluxOR fluorescence; hits give high values;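 active = fluorescence ratio B-score, a plate-corrected score, at least three library SD, with initial intensity B-score within 5 SD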
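Assay system: stable KCNQ1 CHO-K1 line; medium: assay buffer, equal DMSO in all wells; timing: 90 min dye loading and 20 min compound exposure, both at room temperature; technique: kinetic FluxOR thallium fluorescence, 10-s 1-Hz baseline, 110-s post-stimulus read; read-out basis: B score of baseline-normalized fluorescence ratio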
Kir21 block: inhibitors of mouse Kir2.1 inward-rectifier potassium channel | Inward rectifier potassium channel 2 (Mus musculus), P35561 | HEK293-Kir2.1, FluxOR thallium flux fluorescence; hits give low values | B-score at 10 µM | 310,000 compounds, 0.85% hits | AID 1672, 2009;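 active = fluorescence ratio B-score at or below minus 3 SD of library scores, with starting-brightness B-score within 2 SD, cut at about -4.2 in these data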;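 also: channel flux triggered by added potassium and thallium sulfate stimulus; B-score of peak minus minimum fluorescence over baseline after thallium stimulus; more negative B-score means stronger Kir2.1 block with less thallium influx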
KCNK9 block conf: KCNK9 potassium channel inhibitors, confirmation, HEK293 cells, thallium flux, duplicate | shares compounds with KCNK9 inh | FluxOR thallium flux fluorescence | inhibition, % at 10 µM | 4,900 compounds, 43% hits | AID 492992, 2010;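 active = thallium signal inhibited by more than 5 SD of the compound-free buffer control wells, on both duplicate plates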
Kir2-1 spec: mouse Kir2.1 channel inhibition, confirmation, selectivity assay for KCNK9 modulator project, cell-based, HEK293, thallium flux. 4,900 compounds, 4% hits. shares compounds with KCNK9 inh. inhibition, % at 10 µM. Kir2.1 cells, FluxOR thallium flux fluorescence;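 active = thallium signal drop more than 5 SD beyond the mean of the no-compound control wells, seen in both duplicate plates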;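 also: signal is fluorescence rise after thallium addition divided by baseline fluorescence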
KCNK9 uninduced: thallium flux in non-induced HEK293 cells, confirmation, counter-screen for KCNK9 inhibitor project, cell-based, second counter screen, non-induced KCNK9-HEK293. shares compounds with KCNK9 inh. FluxOR thallium flux. inhibition, % at 10 µM. 4,900 compounds, 40% hits. AID 492997, 2010;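 active = thallium signal drop beyond 5 SD of the untreated control mean, on both duplicate plates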
A number is an active result; n = inactive; x = no result given. Shown are actives, neighbours in structure and some others; about 3.7% of the full set was active somewhere.

SMILES	hERG rescue	KCNK9 inh	KCNQ1 block	KCNK3 block	KCNQ1 pot	Kir21 block	KCNK9 block conf	Kir2-1 spec	KCNK9 uninduced
CCC(C)(C)NC(=O)C(c1cccc(OC)c1OC)N(C(=O)CCC(=O)Nc1cc(C)on1)C(C)C (stereo unspecified)	n	n	n	n	n	n	x	x	x
Cc1ccc2oc(C(=O)N3CCC(O)(c4cccc(C(F)(F)F)c4)CC3)c(C)c2c1	n	n	n	n	n	n	x	x	x
CC1=NN(C(N)=S)C(=O)C1N=Nc1ccc([N+](=O)[O-])cc1 (stereo unspecified)	n	n	n	n	n	n	x	x	x
COc1ccc(OCC(O)CNC(=O)Nc2ccc(C(C)(C)C)cc2)cc1 (stereo unspecified)	n	n	n	n	n	n	x	x	x
O=C(N[C@@H](Cc1ccc(Br)cc1)C(=O)O)OCC1c2ccccc2-c2ccccc21	n	n	n	n	n	n	n	n	n
COc1ccc(OC)c(NC(=O)CSCc2cnn(-c3ccccc3)c2-n2cccc2)c1	n	n	n	n	n	-4.3	n	n	29%
CC1Cc2ccccc2N1C(=O)c1cc2sccc2n1Cc1ccc(F)cc1 (stereo unspecified)	n	-9.8	8	n	n	n	37%	n	23%
COc1ccccc1-c1nc(C#N)c(N2CCc3ccccc3C2)o1	n	-21	n	-13	n	n	67%	n	n
COc1ccc(C(CC(=O)O)c2cc(OC)c(OC)c(OC)c2)cc1OC (stereo unspecified)	x	x	x	n	x	x	x	x	x
COc1cccc(CC(=O)NNC(=O)CN(C)S(=O)(=O)c2ccc(C)cc2)c1	x	x	x	n	x	x	x	x	x
Nc1cc2c(cc1[N+](=O)[O-])OCCO2	n	n	n	n	n	n	x	x	x
O=C(Nc1ccc(Nc2ccccc2)cc1)c1ccc(Cl)cc1	n	n	n	n	n	n	x	x	x
O=C(NCCc1ccccc1)c1ccc(NC(=O)C2CCCCC2)cc1	x	x	x	n	x	x	x	x	x
COc1cccc(NC(=O)CN(C)C(=O)COc2ccccc2Cc2ccccc2)c1	x	x	x	n	x	x	x	x	x
Cc1c(C)c(C)c(C(=O)c2ccc(NC(=O)c3ccccc3C(=O)O)cc2)c(C)c1C	n	n	n	n	n	n	n	n	n
O=C(CSc1nc2ccccc2o1)Nc1ccccc1N1CCCCCC1	n	-11	n	n	n	n	61%	40%	41%
CSc1nc(C(=O)N2CCCC(N3CCN(c4ccccc4C)CC3)C2)cs1 (stereo unspecified)	n	n	n	n	n	n	n	n	n
CC(=O)N(CCC(c1ccco1)C(C)C)Cc1ccc(Cl)cc1 (stereo unspecified)	n	-9.3	n	n	n	n	40%	33%	46%
CC1=CCC[C@@H]2[C@@](C)(CC/C(C)=C/C(=O)O)[C@H](C)CC[C@@]12C	n	n	n	n	n	n	n	n	n
Oc1[nH]c2ccccc2c1N=Nc1ccccn1	x	x	x	n	x	x	x	x	x
CCCCCCCCNc1nc(Cl)nc(NCc2ccco2)n1	n	n	n	n	n	n	x	x	x
N=c1c2c(ncn1CCCO)Oc1c(ccc3ccccc13)C2c1ccccc1 (stereo unspecified)	n	n	n	n	n	n	x	x	x

Source: PubChem BioAssay
